The source of these data is ChEMBL document CHEMBL1138191, “Synthesis, pharmacological evaluation, and molecular modeling studies of novel peptidic CAAX analogues as farnesyl-protein-transferase inhibitors” (J Med Chem, 2006).

The test system of one experiment is FRTL-5. As to the kind of experiment: Antiproliferative activity against FRTL5 cell line. The format is functional, cell-based. The note with it: Rattus norvegicus. The method, boiled down: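 FRTL-5 rat thyroid cells were grown in Coon's modified Ham F12 with 5% calf serum plus six hormones, including TSH 1 × 10^-10 M. Cells were seeded at ~10% confluency and attached for 24 h. Compounds in DMSO were applied for 24 h at 37 °C in 5% CO2, then washed out, followed by 48 h culture. SRB read-out, %T/C; IC50 from dose/effect curve; vehicle controls.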

For the next experiment, the system named is NIH3T3. As to the kind of experiment: Antiproliferative activity against NIH3T3 cell line. The format is functional, cell-based. To be noted: Mus musculus. The method in brief: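 NIH3T3 fibroblasts were grown in DMEM with 10% calf serum and seeded at ~10% confluency with 24 h attachment. A range of compound concentrations in DMSO was applied for 24 h at 37 °C in 5% CO2, then washed off, followed by 48 h further incubation. Growth by sulforhodamine B; %T/C versus vehicle; IC50 from dose/effect curve.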

The test system of another experiment is MCF10. The experiment in a line: Antiproliferative activity against MCF10 cell line. It counts as functional, cell-based. To be noted: Homo sapiens.
The test system of a further experiment is MCF7. As to the kind of experiment: Antiproliferative activity against MCF7 cell line. It counts as functional, cell-based. To be noted: Homo sapiens. The method in brief:
(§1)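 Monolayers in RPMI-1640 with 10% FBS, seeded ~10% confluent and allowed 24 h recovery. Compounds in DMSO at varying concentrations for 24 h (37 °C, 5% CO2), then washout and 48 h further growth. Viability by sulforhodamine B; %T/C relative to vehicle-treated controls; 50% growth-inhibitory concentration taken from dose/effect curve.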

A further experiment deals with MDA-MB-231. The experiment in a line: Antiproliferative activity against MDA-MB-231 cell line. It counts as functional, cell-based. To be noted: Homo sapiens. The method, boiled down:
as §1

A further experiment relates to T47D. As to the kind of experiment: Antiproliferative activity against T47D cell line. It counts as functional, cell-based. To be noted: Homo sapiens. The method in brief:
as §1

A further experiment has as its system LoVo. The experiment in a line: Antiproliferative activity against LoVo cell line. It counts as functional, cell-based. To be noted: Homo sapiens. The method, boiled down: as §1
Experiment [1] can be described thus: Inhibitory activity against farnesyl transferase.

The source made the active and inactive calls. No cut-off for these calls is given here.

As for `CSCC[C@H](NC(=O)[C@@H](Cc1ccc(O)c(C)c1C)NC(=O)[C@@H](NC(=O)[C@@H](N)CS)C(C)C)C(=O)O`, the result in the experiment on FRTL-5, in the experiment with NIH3T3, in the experiment on MCF10, in the experiment with MCF7, in the experiment on MDA-MB-231 and in the experiment on T47D was inactive. In addition, in the experiment on LoVo, the outcome was inactive. The molecule also displayed an IC50 in experiment [1] of 4.3 µM.

On to `CSCC[C@H](NC(=O)[C@H](Cc1cc(C)c(O)cc1C)NC(=O)[C@@H](NC(=O)[C@@H](N)CS)C(C)C)C(=O)O`, for which the result in the experiment on FRTL-5, in the experiment with NIH3T3, in the experiment with MCF10, with MCF7, in the experiment with MDA-MB-231 and with T47D was inactive. The result in the experiment with LoVo was inactive. In experiment [1], this molecule yielded an IC50 of 2.5 µM.

`COC(=O)[C@H](CCSC)NC(=O)[C@@H](Cc1ccc(O)c(C)c1C)NC(=O)[C@@H](NC(=O)[C@@H](N)CS)C(C)C`: the result in the experiment on FRTL-5, with NIH3T3, in the experiment with MCF10, in the experiment with MCF7, with MDA-MB-231 and with T47D was inactive. Also, the result with LoVo was inactive. The molecule further had an IC50 in experiment [1] of 70.5 µM.

Regarding `CSCC[C@H](NC(=O)[C@H](Cc1ccc(O)cc1C)NC(=O)[C@@H](NC(=O)[C@@H](N)CS)C(C)C)C(=O)O`, the result in the experiment on FRTL-5, with NIH3T3, in the experiment on MCF10, in the experiment with MCF7, in the experiment on MDA-MB-231 and in the experiment with T47D was inactive. In the experiment on LoVo, the outcome was inactive. In experiment [1], this molecule showed an IC50 of 4.3 µM.

`CSCC[C@H](NC(=O)[C@@H](Cc1cc(C)c(O)cc1C)NC(=O)[C@@H](NC(=O)[C@H](CS)NC=O)C(C)C)C(=O)O`: the IC50 in experiment [1] was found to be 10.2 µM.

Turning to `CSCC[C@H](NC(=O)[C@H](Cc1ccc(O)c(C)c1C)NC(=O)[C@@H](NC(=O)[C@H](CS)NC=O)C(C)C)C(=O)O`, the IC50 came to 100 µM in the experiment on MDA-MB-231, 100 µM in the experiment with T47D and 10.3 µM in experiment [1].

In the case of `CSCC[C@H](NC(=O)[C@@H](Cc1cc(C)c(O)cc1C)NC(=O)[C@@H](NC(=O)[C@@H](N)CS)C(C)C)C(=O)O`, the outcome in the experiment with FRTL-5, with NIH3T3, in the experiment with MCF10, with MCF7, with MDA-MB-231 and with T47D was inactive. For the same molecule, the result in the experiment on LoVo was inactive. In addition, in experiment [1], the IC50 is 10.5 µM.

Consider `CSCC[C@H](NC(=O)[C@@H](Cc1ccc(O)cc1C)NC(=O)[C@@H](NC(=O)[C@@H](N)CS)C(C)C)C(=O)O`, for which the outcome with FRTL-5, in the experiment with NIH3T3, with MCF10, with MCF7, in the experiment on MDA-MB-231 and in the experiment with T47D was inactive. Further, the outcome with LoVo was inactive. Also, the IC50 in experiment [1] amounted to 11.4 µM.

Consider `COC(=O)[C@H](CCSC)NC(=O)[C@H](Cc1ccc(O)c(C)c1C)NC(=O)[C@@H](NC(=O)[C@@H](N)CS)C(C)C`, for which the IC50 in the experiment with MCF7 worked out at 65 µM; in the experiment with MDA-MB-231 it was 83 µM; in the experiment with T47D, 90 µM; in the experiment on LoVo, 9.1 µM; in experiment [1], 20.4 µM.

In the case of `CSCC[C@H](NC(=O)[C@H](Cc1ccc(C)cc1C)NC(=O)[C@@H](NC(=O)[C@@H](N)CS)C(C)C)C(=O)O`, the result with FRTL-5, with NIH3T3, with MCF10, with MCF7, in the experiment with MDA-MB-231 and with T47D was inactive. In addition, the result in the experiment on LoVo was inactive. The same molecule came in with a half-maximal inhibitory concentration (IC50) in experiment [1] of 2.2 µM.

In the case of `CSCC[C@H](NC(=O)[C@H](Cc1ccc(O)c(C)c1C)NC(=O)[C@@H](NC(=O)[C@@H](N)CS)C(C)C)C(=O)O`, the result with FRTL-5, in the experiment on NIH3T3, in the experiment with MCF10, with MCF7, in the experiment with MDA-MB-231 and in the experiment with T47D was inactive. Besides, the result in the experiment on LoVo was inactive. In addition, the IC50 in experiment [1] came to 0.1 µM.

For `CSCC[C@H](NC(=O)[C@H](Cc1cc(C)c(O)cc1C)NC(=O)[C@@H](NC(=O)[C@H](CS)NC=O)C(C)C)C(=O)O`, the IC50 in experiment [1] was found to be 5.5 µM.

As for `CSCC[C@H](NC(=O)[C@H]1CC2CCCCC2N1C(=O)[C@@H](NC(=O)[C@@H](N)CS)C(C)C)C(=O)O` (stereo not given in full), the result in the experiment on FRTL-5, in the experiment with NIH3T3, with MCF10, with MCF7, with MDA-MB-231 and with T47D was inactive. In the experiment with LoVo, the result was inactive. The 50% inhibitory concentration (IC50) in experiment [1] was found to be 1 µM.

Turning to `CSCC[C@H](NC(=O)[C@@H](Cc1ccc(C)cc1C)NC(=O)[C@@H](NC(=O)[C@@H](N)CS)C(C)C)C(=O)O`, the outcome with FRTL-5, with NIH3T3, with MCF10, in the experiment on MCF7, in the experiment on MDA-MB-231 and with T47D was inactive. The outcome in the experiment on LoVo was inactive. This molecule also gave an IC50 in experiment [1] of 4.3 µM.
